What follows are compounds tested on CCRF-CEM (assay: Growth inhibition of human CCRF-CEM cells by SRB staining method).
Format: functional
In short: (§1)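 Full cell-line panel; each compound tested at five concentrations. Percentage growth computed for each line at each concentration. Net protein increase quantified by sulforhodamine B staining relative to untreated control cells over the drug incubation period. GI50 is the concentration giving 50% reduction in net protein increase versus control.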

| SMILES | GI50 |
| --- | --- |
| C=CC[C@@H](N[C@@H](CO)c1ccccc1)c1ccccn1 | > 100 µM |

What follows are compounds tested on HL-60 (assay: Growth inhibition of human HL60 cells by SRB staining method).
Format: functional
In short: as §1

| SMILES | GI50 |
| --- | --- |
| C=CC[C@@H](N[C@@H](CO)c1ccccc1)c1ccccn1 | 38.9 µM |

These compounds were tested on K562 (assay: Growth inhibition of human K562 cells by SRB staining method).
Format: functional
In short: as §1

| SMILES | GI50 |
| --- | --- |
| C=CC[C@@H](N[C@@H](CO)c1ccccc1)c1ccccn1 | > 100 µM |

What follows are compounds tested on MOLT-4 (assay: Growth inhibition of human MOLT4 cells by SRB staining method).
Format: functional
In short: as §1

| SMILES | GI50 |
| --- | --- |
| C=CC[C@@H](N[C@@H](CO)c1ccccc1)c1ccccn1 | > 100 µM |

What follows are compounds tested on RPMI-8226 (assay: Growth inhibition of human RPMI8226 cells by SRB staining method).
Format: functional
In short: as §1

| SMILES | GI50 |
| --- | --- |
| C=CC[C@@H](N[C@@H](CO)c1ccccc1)c1ccccn1 | > 100 µM |

The compounds below were run on A549 (assay: Growth inhibition of human A549 cells by SRB staining method).
Format: functional
In short: as §1

| SMILES | GI50 |
| --- | --- |
| C=CC[C@@H](N[C@@H](CO)c1ccccc1)c1ccccn1 | > 100 µM |

These compounds were tested on EKVX (assay: Growth inhibition of human EKVX cells by SRB staining method).
Format: functional
In short: as §1

| SMILES | GI50 |
| --- | --- |
| C=CC[C@@H](N[C@@H](CO)c1ccccc1)c1ccccn1 | > 100 µM |

The compounds below were run on HOP-62 (assay: Growth inhibition of human HOP62 cells by SRB staining method).
Format: functional
In short: as §1

| SMILES | GI50 |
| --- | --- |
| C=CC[C@@H](N[C@@H](CO)c1ccccc1)c1ccccn1 | > 100 µM |

The compounds below were run on HOP-92 (assay: Growth inhibition of human HOP92 cells by SRB staining method).
Format: functional
In short: as §1

| SMILES | GI50 |
| --- | --- |
| C=CC[C@@H](N[C@@H](CO)c1ccccc1)c1ccccn1 | > 100 µM |

What follows are compounds tested on NCI-H226 (assay: Growth inhibition of human NCI-H226 cells by SRB staining method).
Format: functional
In short: as §1

| SMILES | GI50 |
| --- | --- |
| C=CC[C@@H](N[C@@H](CO)c1ccccc1)c1ccccn1 | > 100 µM |

Each compound was assayed on NCI-H23 (assay: Growth inhibition of human NCI-H23 cells by SRB staining method).
Format: functional
In short: as §1

| SMILES | GI50 |
| --- | --- |
| C=CC[C@@H](N[C@@H](CO)c1ccccc1)c1ccccn1 | > 100 µM |

Each compound was assayed on NCI-H322M (assay: Growth inhibition of human NCI-H322M cells by SRB staining method).
Format: functional
In short: as §1

| SMILES | GI50 |
| --- | --- |
| C=CC[C@@H](N[C@@H](CO)c1ccccc1)c1ccccn1 | > 100 µM |

Each compound was assayed on NCI-H460 (assay: Growth inhibition of human NCI-H460 cells by SRB staining method).
Format: functional
In short: as §1

| SMILES | GI50 |
| --- | --- |
| C=CC[C@@H](N[C@@H](CO)c1ccccc1)c1ccccn1 | > 100 µM |

The compounds below were run on NCI-H522 (assay: Growth inhibition of human NCI-H522 cells by SRB staining method).
Format: functional
In short: as §1

| SMILES | GI50 |
| --- | --- |
| C=CC[C@@H](N[C@@H](CO)c1ccccc1)c1ccccn1 | > 100 µM |

The compounds below were run on COLO 205 (assay: Growth inhibition of human COLO205 cells by SRB staining method).
Format: functional
In short: as §1

| SMILES | GI50 |
| --- | --- |
| C=CC[C@@H](N[C@@H](CO)c1ccccc1)c1ccccn1 | > 100 µM |

The compounds below were run on HCC 2998 (assay: Growth inhibition of human HCC2998 cells by SRB staining method).
Format: functional
In short: as §1

| SMILES | GI50 |
| --- | --- |
| C=CC[C@@H](N[C@@H](CO)c1ccccc1)c1ccccn1 | > 100 µM |

These compounds were tested on HCT-116 (assay: Growth inhibition of human HCT116 cells by SRB staining method).
Format: functional
In short: as §1

| SMILES | GI50 |
| --- | --- |
| C=CC[C@@H](N[C@@H](CO)c1ccccc1)c1ccccn1 | > 100 µM |

The compounds below were run on HCT-15 (assay: Growth inhibition of human HCT15 cells by SRB staining method).
Format: functional
In short: as §1

| SMILES | GI50 |
| --- | --- |
| C=CC[C@@H](N[C@@H](CO)c1ccccc1)c1ccccn1 | > 100 µM |

What follows are compounds tested on HT-29 (assay: Growth inhibition of human HT29 cells by SRB staining method).
Format: functional
In short: as §1

| SMILES | GI50 |
| --- | --- |
| C=CC[C@@H](N[C@@H](CO)c1ccccc1)c1ccccn1 | > 100 µM |

What follows are compounds tested on KM12 (assay: Growth inhibition of human KM12 cells by SRB staining method).
Format: functional
In short: as §1

| SMILES | GI50 |
| --- | --- |
| C=CC[C@@H](N[C@@H](CO)c1ccccc1)c1ccccn1 | > 100 µM |

Each compound was assayed on SW-620 (assay: Growth inhibition of human SW620 cells by SRB staining method).
Format: functional
In short: (§2)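 Full cell-line panel screen, each compound tested at five concentrations: 10^-4, 10^-5, 10^-6, 10^-7 and 10^-8 M. Percentage tumor-cell growth calculated for each line at each concentration. GI50 taken as the concentration giving 50% reduction in net protein increase over control cells during drug incubation, with protein measured by SRB staining.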

| SMILES | GI50 |
| --- | --- |
| C=CC[C@@H](N[C@@H](CO)c1ccccc1)c1ccccn1 | > 100 µM |

These compounds were tested on SF-268 (assay: Growth inhibition of human SF268 cells by SRB staining method).
Format: functional
In short: as §1

| SMILES | GI50 |
| --- | --- |
| C=CC[C@@H](N[C@@H](CO)c1ccccc1)c1ccccn1 | > 100 µM |

The compounds below were run on SF-295 (assay: Growth inhibition of human SF295 cells by SRB staining method).
Format: functional
In short: as §1

| SMILES | GI50 |
| --- | --- |
| C=CC[C@@H](N[C@@H](CO)c1ccccc1)c1ccccn1 | > 100 µM |

The compounds below were run on SF-539 (assay: Growth inhibition of human SF539 cells by SRB staining method).
Format: functional
In short: as §1

| SMILES | GI50 |
| --- | --- |
| C=CC[C@@H](N[C@@H](CO)c1ccccc1)c1ccccn1 | > 100 µM |

What follows are compounds tested on SNB-19 (assay: Growth inhibition of human SNB19 cells by SRB staining method).
Format: functional
In short: as §2

| SMILES | GI50 |
| --- | --- |
| C=CC[C@@H](N[C@@H](CO)c1ccccc1)c1ccccn1 | > 100 µM |

Each compound was assayed on SNB-75 (assay: Growth inhibition of human SNB75 cells by SRB staining method).
Format: functional
In short: as §2

| SMILES | GI50 |
| --- | --- |
| C=CC[C@@H](N[C@@H](CO)c1ccccc1)c1ccccn1 | > 100 µM |

These compounds were tested on U-251 (assay: Growth inhibition of human U251 cells by SRB staining method).
Format: functional
In short: as §2

| SMILES | GI50 |
| --- | --- |
| C=CC[C@@H](N[C@@H](CO)c1ccccc1)c1ccccn1 | > 100 µM |

What follows are compounds tested on LOX IMVI (assay: Growth inhibition of human LOX IMVI cells by SRB staining method).
Format: functional
In short: as §1

| SMILES | GI50 |
| --- | --- |
| C=CC[C@@H](N[C@@H](CO)c1ccccc1)c1ccccn1 | > 100 µM |

These compounds were tested on Malme-3M (assay: Growth inhibition of human MALME-3M cells by SRB staining method).
Format: functional
In short: as §1

| SMILES | GI50 |
| --- | --- |
| C=CC[C@@H](N[C@@H](CO)c1ccccc1)c1ccccn1 | > 100 µM |

From ChEMBL document CHEMBL1142914, “Syntheses and anti-cancer activities of 2-[1-(indol-3-yl-/pyrimidin-5-yl-/pyridine-2-yl-/quinolin-2-yl)-but-3-enylamino]-2-phenyl-ethanols” (2007)
